Results pooled from the literature.
Target: RAF proto-oncogene serine/threonine-protein kinase (RAF1, Homo sapiens, UniProt P04049)

| SMILES | test | setting | measurement | value |
| --- | --- | --- | --- | --- |
| COc1ccc2oc(-c3ccc4nc(N)oc4c3)c/c(=N\c3ccccc3NC(=O)CCN)c2c1 | binding | 1 µM | remaining binding | 104% |
| CO[C@@H]1[C@H](N(C)C(=O)c2ccccc2)C[C@H]2O[C@]1(C)n1c3ccccc3c3c4c(c5c6ccccc6n2c5c31)C(=O)NC4 | enzyme activity, inhibitor | 1 µM | inhibition | 0% |
| Cc1cc(O)c(-c2ccc([C@@H](C)CN(C)C)cc2)c2c1[nH]c(=O)c1sccc12 | enzyme activity, inhibitor | 0.1 µM | inhibition | 7.07% |
| COc1ccc2[nH]c3c4[nH]c5ccc(OC)cc5c4c4c(c3c2c1)C(=O)NC4=O | binding, competition with immobilised ligand | 1 µM | remaining binding | 100% |
| C#Cc1cnc(Nc2ccnc(CO)c2)nc1Nc1ccccc1S(C)(=O)=NC#N (stereo not shown) | cell-free assay | 1 µM | remaining signal | 85% |
| C=CC(=O)N1CCC([C@@H]2CCNc3c(C(N)=O)c(-c4ccc(Oc5ccccc5)cc4)nn32)CC1 | enzyme activity, inhibitor | 1 µM | inhibition | 0% |
| CCCCC(=O)Nc1ccc(-c2ccc3ncn(CCC)c(=O)c3c2)cn1 | binding, competition with immobilised ligand | 0.5 µM | remaining binding | 80% |
| C#Cc1cc(-c2cc(Nc3nc(N[C@@H](C)c4ccc(F)cn4)ncc3Cl)n[nH]2)ccc1C=O | enzyme activity, inhibitor | 0.2 µM | inhibition | 13.8% |
| N#Cc1ccc(NC(=O)Nc2ccccc2)cc1 | cell-free assay, competition with immobilised ligand | 25 µM | remaining binding | 98% |
| Cc1ccc(NC(=O)c2ccnc(C(F)(F)F)c2)cc1-c1cc(OCCO)nc(N2CCOCC2)c1 | binding, competition with immobilised ligand | 1 µM | remaining binding | 1.2% |
